Laboratory results as given in the RNAGym collection of RNA variant scans (doi:10.1126/science.aae0568).
This sample holds only a part of the variants without activity.

B1: tRNA (parent)
chain: GUUCCGUUGGCGUAAUGGUAACGCGUCUCCCUCCUAAGGAGAAGACUGCGGGUUCGAGUCCCGUACGGAACG

Variants of: B1
Assay: yeast fitness relative to wild type (ratio to wild type); higher = fitter; tRNA-Arg(CCU), competitive growth, 37 C, YPD
Outline: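 Amplicons of the tRNA-Arg(CCU) gene were sequenced, 100-nucleotide paired-end, from the start population and from each end population of a pooled yeast competition. The competition, in six parallel replicates, lasted 24 hours in YPD at 37°C. Fitness relative to wild type was calculated from changes in genotype frequencies. Genotypes had to have ≥ 100 starting reads, and estimates < 0.5 were set to 0.5.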

Point of comparison: GUUCCGUUGGCAUAUUGGUAACGCGUCUCCCUCCUAAGGAGAAGACUGCGGGUUCGAGUCCCAUACGGAACG, yeast fitness 0.601. Against it:
- GUUCCGUUGGCAUAAUGGUUACGCGUCUCCCUCAUAAGGAGAAGACUGCGGGUUGGAGUCCCGUAAGGAACG — lower, ≤ 0.5
- GUUCCGUUGGCAUAAUGGUUACGCGUAUCCCCCCUAAGGAGAAGACUGCGGGUUUGAGUCCCGUACGAAACG — lower, ≤ 0.5
- GUUCCGUUGGCAUGAUGGUAACGCGUCUCCCUCCUAUGGAGAAGACUGCGGGUUCGAGUCCCGUACGGAACG — lower, 0.551
- GUUCCGUUGGCAUCAUGGUAACGCGUGUCCCUCCUAAGGAGAAGAGUGCGGGUUCGAGUCCCGUGCGGAACG — lower, ≤ 0.5
- GUUCCGUUGGCAUACUGGUAACGCGUCUCCCUCCUAAGGAGAAGACUGCGGGUUCGAGUCCUGUAGGGAGCG — lower, 0.562
- GUUCCGUUGGCAUAAUGGUUUCGCGUCUCCCUCGUAAGGAGAAGACUGCGGGUUCGAGUCCCCUACGGAACG — lower, ≤ 0.5
- GUUCCGUUGGCAUAAUGGUUACGCGUCUCCCUCCUAAGGAGCAGACUGCGGGUUCGAGUCCCGUACGAAACG — lower, 0.519
- GUUCCGUUGGCAUACUGGUAACGCGUCUCCUUCCUAAGGAGAAGACUGCGGGUUCGAGUCCUGUAGGGAGCG — lower, ≤ 0.5
- GUUCCGUUGGCAUAGUGGUAAUGCGUCUCCAUCCGAAGGAGAAGACUGCGGGUUCGAGUCUCGUCCGGAACG — lower, ≤ 0.5
- GUUCCGUUGGUGUAAUGGUAACGCGUCUCCCUCCUAAGGAGAAGACUGCGGGUUCGAGUCCCGCGCGGAACG — higher, 0.667
- GUUCCGUUGGCAUAGUGGUAACGCGUCUCCCUCCUAAGGAGAAGACUGCGGGUUCGAGUCCCGUCCGGCACG — lower, ≤ 0.5
- GUUCCGUUGGUGUAAUGGUAACGCGUCUCCCUCCUAAGGAGAAGACUGCGGGUUCGAGACCCGUACAGAACG — lower, 0.542
- GUUCCGUUGGCAUGAUGGUAACGCGUCUCCCUCCUUAGGAGAAGAAUGCGGGUUCGAGUCCCGUACGGAACG — lower, ≤ 0.5
- GUUCCGUUGGCAUAAUGGUUACGCGUCUCCAUCCUAAGGAGAAGACUGCGGAUUCGAGUCCCGUAUGGAACG — lower, ≤ 0.5
- GUUCCGUUGGUGUAAUGGUAACGCGUCUCCCUCCUAAGGAGAAGACCGCGCGUUCGAGUCCCGUACGGAGCG — higher, 0.669
- GUUCCGUUGGCAUAGUGGUAACGCGUCUCCCUCCUAAGGAGAAGACUGUGGGUUCGAGUCCCGUCCGGAGCG — lower, ≤ 0.5
- GUUCCGUUGGCAUUAUGGUAACGCGUCUCCCUCCUAAGGAGAAGACUGCGGGUUCGAGUCCCGUAAGGAACG — lower, ≤ 0.5
- GUUCCGUUGGCAUAGUGGUAACGCGUCUCCCUCCUAAGGAGAAGACUACGGGUUCGAGUCCCGUACGGAACG — higher, 0.763
- GUUCCGUUGGCAUGAUGGUAACGGGUCUCCCUCCUAAGGUGAAGAAUGCGGCUUCGAGUCCCGUACGGAACG — lower, ≤ 0.5
- GUUCCGUUGGCAUAAUGGUGACGCGUCUCCCUCCUAAGGAGAAGUCUGGGGCUUCGAGUCCCGUACGGAACG — lower, ≤ 0.5
- GUUCCGUUGGCAUAAUGGUUACGCCUCUCCCUCCUAAGGAGAAGACUGCGGGAUCGAGUCCCGUACGGAACG — lower, 0.599
- GUUCCGUUGGCAUAGUGGUAACGCGUCUCCCUCCUAAGGAGAAGACUGCGGGUUCGAGUCCCGUCCGGAGCG — lower, ≤ 0.5
- GUUCCGUUGGCAUCAUGGUAACGCGUCUCCUUCCUAAGGAGAAGACUGGGGGUUCGAGUACCGUACGGAACG — lower, ≤ 0.5
- GUUCCGUUGGCAUAGUGGUAACGCGUCUCCCUCCUAAGGAGAACACUGCGGGUUCGAGACCCGUACGGAACG — lower, ≤ 0.5
- GUUCCGUUGGCAUACUGGUAACGCGUCUCCCUCCUAAGGAGAAGAGUGCGGGUUCGAGUCCCGUACGGAACG — lower, 0.567
- GUUCCGUUGGCAUCAUGGUAACGCGUCUCCCUCCUAAGGAGAAGACUGCCGGUUCGAGUCCCGUACGGAACG — lower, 0.535
- GUUCCGUUGGCAUACUGGUAACGCGUGUCCCUCCUAAGGAGAAGACUGGGGGUUCGAGUCCCGUACGGAACG — lower, ≤ 0.5
- GUUCCGUUGGUGUAAUGGUAACGCGUCUCCCUCCGAAGGAGAAGACAACGGGUUCGAGUCCCGUUCGGAACG — lower, ≤ 0.5
- GUUCCGUUGGCAUAUUGGUAACGCGUCUCCCUCCUAAGGAGAAGACUGCGAGUUCGAGUCCCGUUCGGAACG — lower, ≤ 0.5
- GUUCCGUUGGCAUAAUGGUGACGCGCCUUCGUUCUAAGGAGUAGACUGCGGGUUCGAGUCCCGUACGGAACG — lower, ≤ 0.5
- GUUCCGUUGGUGUAAUGGUAACGCGUCUCCCUCCUAAGGAGAAGACUGCGGGUUCGAGACCCGUAGGGAACG — lower, ≤ 0.5
- GUUCCGUUGGUGUAAUGGUAACGCGUCUCCCUCCUAAGGAGAAGACCACGGGUUCAAGUCCCGUACGGAACG — lower, ≤ 0.5
- GUUCCGUUGGCAUAGUGGUAACGCGUCUCCAUCCUAAGGAGAAGACUGCGGGUUCGAGUCCCGUACGGAACG — lower, ≤ 0.5
- GUUCCGUUGGCAUUAUGGUAACGCGUCUCCCUCCUAAGGAGAAGACUGCGGGUUCGGGUCUCGUACGGAACG — lower, ≤ 0.5
- GUUCCGUUGGCAUAAUGGUUACGCGUCUCCCUCCUAAGGAGAAGACUGCGGGUUCGAGUCCCGUACGGAACG — higher, 0.831
- GUUCCGUUGGUGUAAUGGUAACGCGUCUCCCUCCUAAGGAGAAGACUGCGGGUUCGAGACCCGGACGGAACG — lower, ≤ 0.5
- GUUCCGUUGGCAUCAUGGUAACGCGUCUCCCUCUUAGGGAGAAGACUGCGGGUUCGAGUCCCGUACGGAACG — lower, ≤ 0.5
